Sampled rows, rich in hits. Any-hit rate of the full collection: about 4.8%.
SKKanGAS inh – SKKanGAS growth inhibition; inhibition, % at 7.5 µM; 300,000 compounds, 1.3% hits; S. pyogenes SKKanGAS, kanamycin growth, BacTiter-Glo, 6 h;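 active means mean replicate score, as percent of positive control median, at least 50; inconclusive means mean below 50 but one replicate at or above 50; inactive means mean and every replicate below 50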;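 further: strain carries kanamycin resistance gene driven by streptokinase promoter and grows in 40 µg/ml kanamycin; loss of luminescence reflects streptokinase promoter inhibition or plain growth inhibition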
UPR XBP1 act – adaptive UPR (XBP1) activation. CHO-XBP1 luciferase reporter, IRE1-XBP1 UPR activation, luminescence; percent of tunicamycin response, DMSO as zero. AID 463104. activation, % at 20 µM. 330,000 compounds, 0.33% hits;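 active means versus positive control, 20 µM dose yields 30% or more activation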
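Material: CHO cell line with stable XBP1 luciferase reporter; buffer or medium: F12 medium containing 10% fetal bovine serum; compound: single point, 20 µM final compound, 1% DMSO; incubation: 6 h treatment, 37 °C; measured by: glow luminescence from Steady-Glo reagent; evaluation: activation, % of tunicamycin; control set: tunicamycin high, DMSO low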
UPR CHOP act – activators of apoptotic arm of unfolded protein response (CHOP); CHO-CHOP luciferase reporter, UPR activation, luminescence; percent of tunicamycin response over DMSO baseline; activation, % at 10 µM; 330,000 compounds, 0.34% hits;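 active means at 10 µM dose, activation of 40% or more, normalized to positive control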
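Assay system: CHO cells with stable CHOP pathway luciferase reporter; Buffer or medium: F12 plus 10% serum; Times: 16-18 h cell attachment, then 6 h compound exposure, 37 °C; Signal: luciferase luminescence; Read-out basis: percent activation relative to tunicamycin control; Control set: tunicamycin high control, DMSO low control.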
Mdm2-MdmX inh – human Mdm2/MdmX binding inhibition; O15151+Q00987; SaOS-2 split-luciferase Mdm2/MdmX complementation, luminescence; inhibition, % at 8 µM; 330,000 compounds, 3% hits;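 active means inhibition of at least 50% at 8 µM in the primary screen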
Target sequence (O15151 whole entry, looked up): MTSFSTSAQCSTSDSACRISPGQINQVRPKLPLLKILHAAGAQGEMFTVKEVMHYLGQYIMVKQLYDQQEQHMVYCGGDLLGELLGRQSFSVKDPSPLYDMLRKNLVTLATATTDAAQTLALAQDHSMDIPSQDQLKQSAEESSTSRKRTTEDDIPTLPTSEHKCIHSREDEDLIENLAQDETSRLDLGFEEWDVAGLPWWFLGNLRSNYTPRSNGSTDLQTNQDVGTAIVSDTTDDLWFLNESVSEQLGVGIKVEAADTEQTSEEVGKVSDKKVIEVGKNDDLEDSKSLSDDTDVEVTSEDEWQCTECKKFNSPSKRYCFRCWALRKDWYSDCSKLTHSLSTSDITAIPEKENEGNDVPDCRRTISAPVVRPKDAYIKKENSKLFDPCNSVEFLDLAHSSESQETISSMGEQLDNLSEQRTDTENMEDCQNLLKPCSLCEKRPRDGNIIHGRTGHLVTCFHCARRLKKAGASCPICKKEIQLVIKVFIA
Target sequence (Q00987 whole entry, looked up): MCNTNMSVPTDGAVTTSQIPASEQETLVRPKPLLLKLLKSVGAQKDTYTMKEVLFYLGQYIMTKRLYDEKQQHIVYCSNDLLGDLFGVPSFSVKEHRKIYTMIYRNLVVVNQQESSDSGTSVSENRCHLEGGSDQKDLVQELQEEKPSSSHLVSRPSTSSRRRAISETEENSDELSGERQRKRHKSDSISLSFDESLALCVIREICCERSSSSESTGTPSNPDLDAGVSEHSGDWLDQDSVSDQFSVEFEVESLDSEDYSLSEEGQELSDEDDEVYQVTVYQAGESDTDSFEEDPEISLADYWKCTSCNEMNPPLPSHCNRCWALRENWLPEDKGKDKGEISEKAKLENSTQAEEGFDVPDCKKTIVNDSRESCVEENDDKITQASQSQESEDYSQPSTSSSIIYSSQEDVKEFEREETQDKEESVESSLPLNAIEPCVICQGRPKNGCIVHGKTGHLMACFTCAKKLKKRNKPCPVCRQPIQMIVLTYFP
CSC inhib – blocks cancer stem cells; cancer stem cell-like cells viability, luminescence; inhibition, % at 7.5 µM; 300,000 compounds, 1.1% hits; AID 2717; in the data active means inhibition above about 75%; inconclusive means no clear call, values can overlap the other calls; tested in HMLE shEcad cells
Beta apoptosis – blocks beta cell apoptosis | AID 435005 | INS-1E cytokine-induced death, ATP luminescence, 48 h; percent of positive-control rescue, neutral wells zero | protection from apoptosis, % (concentration not given with the values) | 300,000 compounds, 0.8% hits;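 active means Every replicate reaches about 75%, or at least half do and their mean reaches it too, limit read from the data; inconclusive means At least half of replicates reach the limit but their mean does not; inactive means Under half of replicates reach the limit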;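 further: higher means more ATP so stronger rescue from cytokine killing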
Mdm2 MdmX conf – human Mdm2/MdmX binding inhibition, confirmed; shares compounds with Mdm2-MdmX inh; inhibition, % at 8 µM; luminescent assay; AID 489028; 10,000 compounds, 55% hits; in the data active means inhibition above about 40%
Full FLuc ctr – full-length luciferase inhibition in Mdm2/MdmX counter-screen; SaOS-2 full-length luciferase counterscreen, luminescence; AID 504607; 6,200 compounds, 77% hits; shares compounds with Mdm2-MdmX inh; inhibition, % at 8 µM;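 active means mean inhibition at 8 µM reaching about 37%, which flags the compound as non-specific, limit read from the data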;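 further: p53-null SaOS-2 cells with luciferase driven by a doxycycline-inducible promoter; compound on cells about two nights before reading with doxycycline added after day one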
Numbers stand for hits; i = inactive; ? = inconclusive; nt = no result given.

SMILES	SKKanGAS inh	UPR XBP1 act	UPR CHOP act	Mdm2-MdmX inh	CSC inhib	Beta apoptosis	Mdm2 MdmX conf	others
O=C(Nc1ncc(Cc2cccc(Cl)c2Cl)s1)c1ccc([N+](=O)[O-])cc1	i	i	i	i	i	nt	nt
CCc1ccc(NS(=O)(=O)c2ccc(C)c(C(=O)N3CCOCC3)c2)cc1	i	i	i	i	i	i	nt
COc1cccc(C(CNC(=O)C(c2ccccc2)c2ccccc2)N(C)C)c1 (stereo unspecified)	i	i	i	i	i	i	nt
Cc1ccsc1C(=O)OCC(=O)Nc1cccc(S(=O)(=O)N2CCOCC2)c1	i	i	i	i	i	i	nt
FC(F)(F)c1cc(CCN2CCNC[C@H]2Cc2cccc3ccccc23)cc(C(F)(F)F)c1	69.8	i	i	100.2	?	i	i	Full FLuc ctr=74.8
COc1ccc(Cl)cc1NC(=O)Nc1cccc([N+](=O)[O-])c1C	i	i	i	53.1	i	i	i
C=C(C)CNC(=S)NNC(=O)CCn1c2ccc(Cl)cc2c2cc(Cl)ccc21	74	i	i	54	102	i	i
C=CCNc1ncnc2c1ncn2C1OC(CO)C(O)C1O (stereo unspecified)	i	i	i	56.0	77.3	i	i
O=C(NC(NC(=S)Nc1ccc(Cl)c(Cl)c1)C(Cl)(Cl)Cl)c1ccco1 (stereo unspecified)	74	i	i	59	i	i	i	Full FLuc ctr=74
COc1ccc(NC(=S)N(CCCN2CCCC2)Cc2cccn2Cc2ccc(Cl)cc2)cc1Cl	i	i	i	85	i	i	57	Full FLuc ctr=54
Cc1nnc(NC(=O)CSc2nc(C(C)C)nc3ccccc23)s1	i	i	i	76	i	i	63	Full FLuc ctr=44
O=[N+]([O-])c1ccc(-c2nc(Nc3ccc(O)cc3)c3ccccc3n2)cc1	i	i	i	70.3	i	i	i
COc1ccccc1CNC(=O)COc1ccc(S(=O)(=O)N2CCOCC2)cc1C	i	i	i	i	i	i	nt
Nc1cccc2c1C(=O)N(C(=O)/C=C/c1cccc(Br)c1)C2=O	i	nt	nt	nt	nt	nt	nt
CC(CN1CCCCC1)OC(=O)c1ccco1 (stereo unspecified)	i	i	i	i	i	i	nt
COC(=O)[C@@]1(Cc2ccccc2)[C@H]2C(=O)N(Cc3ccccc3)C(=O)[C@H]2[C@H]2CN=C(SCc3ccc(C#N)cc3)N21	nt	i	i	91	nt	nt	95	Full FLuc ctr=i
CCN1C(=O)[C@H]2[C@@H](c3ccc(-c4cccc(Cl)c4)c(OC)c3)N[C@@](Cc3ccccc3)(C(=O)OC)[C@H]2C1=O	i	i	i	52	i	i	i	Full FLuc ctr=54
O=C(NCC(O)c1ccccc1)c1ccc(Cl)c(S(=O)(=O)N2CCCC2)c1 (stereo unspecified)	i	i	i	i	i	i	nt
Oc1c(C(c2cccs2)N2CCN(c3ccccc3)CC2)ccc2cccnc12 (stereo unspecified)	nt	i	87	51	88	109	82	Full FLuc ctr=i
O=C1C2C3C=CC(C3=C(c3ccccc3)c3ccccc3)C2C(=O)N1Cc1ccccc1 (stereo unspecified)	i	i	i	79	i	i	i
O=S1(=O)CCC(n2nccc2-c2ccccc2)C1 (stereo unspecified)	i	i	i	i	i	i	nt
CC(=O)/C(=C/N(C)C)C(=O)Nc1ccc(Cl)cc1Cl	i	i	i	i	i	i	nt
Cc1ccn2c(C(=O)NNC(=O)Nc3ccc(Cl)cc3)c(C)nc2c1	nt	i	i	i	i	i	nt
Cc1c(C(=O)N2CC[C@@H](N3CCC(O)CC3)[C@H](O)C2)[nH]c2ccc(Cl)cc12	i	i	i	i	i	i	nt
O=C(NC(NC(=S)Nc1cccc(Cl)c1)C(Cl)(Cl)Cl)OCc1ccccc1 (stereo unspecified)	122	i	i	92	116	i	55	Full FLuc ctr=53
SMILES	SKKanGAS inh	UPR XBP1 act	UPR CHOP act	Mdm2-MdmX inh	CSC inhib	Beta apoptosis	Mdm2 MdmX conf	others
COc1ccc(C2(C)NC(=O)N(CC(=O)NC3CCCC3)C2=O)cc1OC (stereo unspecified)	nt	i	i	i	i	i	nt
CCN(CC)C(=O)C1CCCc2c1[nH]c1ccc(Cl)cc21 (stereo unspecified)	i	i	i	84	i	i	72	Full FLuc ctr=i
O=C(NCCCN1CCCC1)c1ccc2c(c1)N(Cc1cccc(Cl)c1)C(=O)c1ccccc1S2=O (stereo unspecified)	i	i	i	53.1	i	i	i
CCCCN(C(C)=O)C1CC(=O)N(c2ccc(OCCC)cc2)C1=O (stereo unspecified)	i	i	i	i	i	i	nt
Cc1ccc(C(c2cc(Cl)c3cccnc3c2O)N2CCN(C)CC2)cc1 (stereo unspecified)	51	i	i	69	115	i	57	Full FLuc ctr=i
O=c1c2cc(Cl)ccc2nc(-c2ccc(Cl)c(Cl)c2)n1O	74	i	i	72	120	i	83	Full FLuc ctr=i
CC1CN(S(=O)(=O)c2ccc(NC(=O)c3cc(-c4ccccc4O)n[nH]3)cc2)CC(C)O1 (stereo unspecified)	i	i	i	58.0	i	i	i
O=C(Nc1cccc(Cl)c1)c1cc2c(=O)n3ccccc3nc2s1	i	i	i	56	i	i	i
CC(=O)c1ccc(S(=O)(=O)N2CCC3(CC2)CC(=O)c2ccccc2O3)cc1	i	i	i	i	i	i	nt
COc1ccc(-n2nc3c(N4CCC(C(=O)NCCc5ccco5)CC4)nnc(C)c3c2C)cc1	i	i	i	i	i	i	nt
CCOC(=O)c1c(NC(=O)CSc2c[nH]c3ccccc23)sc2c1CCCC2	i	i	i	i	i	i	nt
Nc1cc(S(=O)(=O)Nc2cc(Cl)ccc2Cl)ccc1N1CCCC1	i	i	i	i	i	i	nt
COc1cc2c3c(c1)-c1c(sn(-c4cc(OC)ccc4OC)c1=S)C(C)(C)N3C(=O)C2=O	i	i	i	i	i	i	nt
c1ccc(-[n+]2nc(Nc3cccc4ccccc34)sc2-c2c3ccccc3cc3ccccc23)cc1	nt	i	i	64.8	i	116.7	80.2	Full FLuc ctr=i
COc1ccc(C(C)(C)C)cc1NC(=O)c1[nH]c(C)c(C(C)=O)c1C	i	i	i	54	i	i	i
COCCCN=C1NN=C(c2cc(C)n(-c3ccccc3F)c2C)CS1	i	i	i	i	i	i	nt
CN(C)CCNC=C(C(=O)Nc1ccc(Cl)cc1Cl)C(=O)Nc1ccc(Cl)cc1Cl	55.5	i	i	75.5	77.6	i	i
Oc1c(Cl)cc(Cl)cc1/C=N/Nc1ncc(Br)cn1	i	i	i	67	i	86	69	Full FLuc ctr=i
O=C(NCCc1ccccc1)c1ccc2c(c1)OCCCO2	i	i	i	97	i	i	94	Full FLuc ctr=52
COc1ccc(O)c(/C=N/NC(=O)c2ccc(OCc3cccc(Br)c3)cc2)c1	i	i	i	68	91	93	69	Full FLuc ctr=i

Assay outcomes from PubChem.
